The record followed here is paper PMC4059252 (Journal of Medicinal Chemistry, 2014).

The series is described as follows: Metal cation competition. The format is physicochemical. The procedure, abridged:
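200 μM ligand (1 mL) was labelled with 30–50 μCi neutralised 89Zr for 1 h at room temperature, and complete labelling was confirmed by radio-TLC. 200 μL aliquots were mixed with 200 μL 1 mM metal salt (e.g. CoCl2) at pH 7.4 and incubated at 37 °C with agitation. Radio-TLC at 1 h, 1, 5, 7 d gave % intact complex. Mean and SD from two experiment sets.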

The structures appear in SMILES notation. Some results are limits rather than exact numbers.

In the case of `CC(=O)N(O)CCCCCNC(=O)CCC(=O)N(O)CCCCCNC(=O)CCC(=O)N(O)CCCCCN` [DFO, desferrioxamine B], the “^89Zr^4+ released” value is, setting by setting: (after 7 days of incubation with FeCl3) above 50%; (in the presence of Ga^3+) around 9%.
